How the values were obtained:
[1] = system: Rattus norvegicus; test: Inhibition of total cholesterol in normolipidemic rats after 2 hr of 50 mg/kg oral dosing; no significant change; type: functional, organism-based; set-up: dose 50 mg/kg
Summary of the method: (§1)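 Overnight-fasted normolipidemic rats received a single oral dose in cornstarch vehicle. Blood was drawn at 2, 6 and 24 h post-dose and assayed for triglycerides and total cholesterol, with free access to food after the 6 h sample. Value is mean percent inhibition versus a separate vehicle-treated group, unpaired t test p < 0.05, NS = no significant change, N = 6.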

[2] = system: Rattus norvegicus; test: Inhibition of plasma triglycerides in normolipidemic rats after 6 h of […] mg/kg oral dosing; no significant change; type: functional, organism-based; set-up: dose 50 mg/kg
[3] = system: Rattus norvegicus; test: Inhibition of plasma triglycerides in normolipidemic rats after 2 hr of 50 mg/kg oral dosing; no significant change; type: functional, organism-based; set-up: dose 50 mg/kg; summary of the method: as §1
[4] = system: Rattus norvegicus; test: Inhibition of plasma triglycerides in normolipidemic rats after 24 h of 50 mg/kg oral dosing; no significant change; type: functional, organism-based; set-up: dose 50 mg/kg; summary of the method: as §1
[5] = system: Rattus norvegicus; test: Inhibition of total cholesterol in normolipidemic rats after 6 h of […] mg/kg oral dosing; no significant change; type: functional, organism-based; set-up: dose 50 mg/kg
[6] = system: Rattus norvegicus; test: Inhibition of total cholesterol in normolipidemic rats after 24 hr of 50 mg/kg oral dosing; type: functional, organism-based; set-up: dose 50 mg/kg; summary of the method: as §1
[7] = molecular target: T1, Microsomal triglyceride transfer protein large subunit (Homo sapiens, UniProt P55157); test: In vitro inhibitory activity against MTP using MTP transfer assay
T1 sequence (P55157 whole entry): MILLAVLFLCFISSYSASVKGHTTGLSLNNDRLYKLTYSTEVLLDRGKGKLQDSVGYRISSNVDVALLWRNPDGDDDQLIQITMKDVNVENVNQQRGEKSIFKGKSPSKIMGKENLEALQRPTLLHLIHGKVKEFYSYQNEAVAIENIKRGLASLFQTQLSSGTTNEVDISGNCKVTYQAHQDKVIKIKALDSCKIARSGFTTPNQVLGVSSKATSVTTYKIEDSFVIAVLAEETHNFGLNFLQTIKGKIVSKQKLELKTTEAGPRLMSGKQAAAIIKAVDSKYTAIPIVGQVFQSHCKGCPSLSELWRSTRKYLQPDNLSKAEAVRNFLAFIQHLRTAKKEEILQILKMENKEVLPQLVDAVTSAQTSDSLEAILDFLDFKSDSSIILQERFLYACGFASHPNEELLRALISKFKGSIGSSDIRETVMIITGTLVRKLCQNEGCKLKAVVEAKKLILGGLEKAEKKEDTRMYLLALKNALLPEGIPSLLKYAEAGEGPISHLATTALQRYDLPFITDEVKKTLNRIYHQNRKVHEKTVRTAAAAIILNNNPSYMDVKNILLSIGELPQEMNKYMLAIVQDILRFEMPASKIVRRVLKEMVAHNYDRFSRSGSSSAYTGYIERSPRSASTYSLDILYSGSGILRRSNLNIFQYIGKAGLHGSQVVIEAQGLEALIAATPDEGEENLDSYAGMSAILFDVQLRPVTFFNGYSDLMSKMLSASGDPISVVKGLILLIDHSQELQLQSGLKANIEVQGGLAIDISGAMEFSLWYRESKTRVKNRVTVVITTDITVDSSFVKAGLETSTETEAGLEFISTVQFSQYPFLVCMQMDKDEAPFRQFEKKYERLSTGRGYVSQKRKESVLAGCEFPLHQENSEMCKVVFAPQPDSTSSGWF

[8] = system: Rattus norvegicus; test: Inhibition of total cholesterol in normolipidemic rats after 24 hr of 50 mg/kg oral dosing; no significant change; type: functional, organism-based; set-up: dose 50 mg/kg; summary of the method: as §1
[9] = system: Rattus norvegicus; test: Inhibition of plasma triglycerides in normolipidemic rats after 24 hr of 50 mg/kg oral dosing; No significant change; type: functional, organism-based; set-up: dose 50 mg/kg; summary of the method: as §1
[10] = system: Rattus norvegicus; test: Inhibition of total cholesterol in normolipidemic rats after 6 hr of 5 mg/kg oral dosing; type: functional; summary of the method: as §1
[11] = system: Rattus norvegicus; test: Inhibition of plasma triglycerides in normolipidemic rats after 24 hr of 5 mg/kg oral dosing; no significant change; type: functional, organism-based; set-up: dose 5 mg/kg; summary of the method: as §1
[12] = system: Rattus norvegicus; test: Inhibition of total cholesterol in normolipidemic rats after 2 h of 5 mg/kg oral dosing; type: functional; summary of the method: as §1
[13] = system: Rattus norvegicus; test: Inhibition of plasma triglycerides in normolipidemic rats after 2 hr of 5 mg/kg oral dosing; type: functional; summary of the method: as §1
[14] = system: Rattus norvegicus; test: Inhibition of plasma triglycerides in normolipidemic rats after 6 hr of 50 mg/kg oral dosing; type: functional; summary of the method: as §1
[15] = system: Rattus norvegicus; test: Inhibition of total cholesterol in normolipidemic rats after 6 hr of 50 mg/kg oral dosing; type: functional; summary of the method: as §1
[16] = system: Rattus norvegicus; test: Inhibition of total cholesterol in normolipidemic rats after 24 hr of 5 mg/kg oral dosing; no significant change; type: functional, organism-based; set-up: dose 5 mg/kg; summary of the method: as §1
[17] = system: Rattus norvegicus; test: Inhibition of plasma triglycerides in normolipidemic rats after 6 h of 5 mg/kg oral dosing; type: functional; summary of the method: as §1
[18] = system: Rattus norvegicus; test: Inhibition of total cholesterol in normolipidemic rats after 2 hr of 50 mg/kg oral dosing; type: functional; summary of the method: as §1
[19] = system: Rattus norvegicus; test: Inhibition of plasma triglycerides in normolipidemic rats after 2 hr of 50 mg/kg oral dosing; type: functional; summary of the method: as §1

IC50 [7]	SMILES	NS [1]	NS [2]	NS [3]	NS [4]	NS [5]	NS [6]	NS [8]	NS [9]	Reduction [10]	NS [11]	Reduction [12]	Reduction [13]	Reduction [14]	Reduction [15]	NS [16]	Reduction [17]	Reduction [18]	Reduction [19]
0.07 µM	COC(=O)NCCC1Cc2ccc(NC(=O)c3cccc(C)c3-c3ccc(C(F)(F)F)cc3)cc2C1 (configuration not stated)	no significant change	no significant change	no significant change	no significant change	no significant change	no significant change												
0.17 µM	COC(=O)N[C@H]1Cc2ccc(NC(=O)c3cc(C)ccc3-c3ccc(C(F)(F)F)cc3)cc2C1	no significant change	no significant change	no significant change		no significant change		no significant change	no significant change										
0.07 µM	COC(=O)N[C@@H]1Cc2ccc(NC(=O)c3cccc(C)c3-c3ccc(C(F)(F)F)cc3)cc2C1				no significant change			no significant change		45%	no significant change	33%	85%	74%	43%	no significant change	71%	27%	78%
